Experimental data reported in ChEMBL document CHEMBL1147740, “Synthesis and biological activity of isoxazolidinyl polycyclic aromatic hydrocarbons: potential DNA intercalators” (J Med Chem, 2006).
Values after ≈ are worked out from the molar mass of the structure shown. Active and inactive are the calls of the source. No cut-off for these calls is given here.

Key:
MOLT-3 [1] = experiment: Cytotoxicity against MOLT3 Leukemia cells by MTS assay; type: functional, cell-based, Homo sapiens; conditions: Homo sapiens, MOLT-3
Summary of the method: (§1)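 MTS tetrazolium reduction assay; cells grown under optimal culture conditions for 20 h with compound at 10 to 500 µM or without it; MTS reagent then added for 1 h at 37 °C, humidified 5% CO2; absorbance read at 490 nm. Triplicate. IC50 is the concentration giving 50% reduction of absorbance.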

THP-1 = experiment: Cytotoxicity against THP1 Leukemia cells by MTS assay; type: functional, cell-based, Homo sapiens; conditions: Homo sapiens, THP-1; summary of the method: as §1
U-937 = experiment: Cytotoxicity against U937 Lymphoma cells by MTS assay; type: functional, cell-based, Homo sapiens; conditions: Homo sapiens, U-937; summary of the method: as §1
Vero [2] = experiment: Cytotoxicity against normal vero kidney cells by MTS assay; type: functional, cell-based, Chlorocebus sabaeus; conditions: Chlorocebus sabaeus, Vero; summary of the method: as §1
MOLT-3 [3] = experiment: Cytotoxicity against MOLT3 Leukemia cells after 24 hrs of treatment; type: functional, cell-based; conditions: Homo sapiens, MOLT-3, 24 h
Summary of the method: (§2)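 Trypan blue exclusion; cells exposed under optimal culture conditions to new compounds at 10 to 500 µM (actinomycin D 1 to 200 µM) or control medium for the stated time. CC50 is the concentration causing 50% toxicity by trypan blue.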

MOLT-3 [4] = experiment: Cytotoxicity against MOLT3 Leukemia cells after 48 hrs of treatment; type: functional, cell-based; conditions: Homo sapiens, MOLT-3, 48 h; summary of the method: as §2
MOLT-3 [5] = experiment: Cytotoxicity against MOLT3 Leukemia cells after 72 hrs of treatment; type: functional, cell-based; conditions: Homo sapiens, MOLT-3, 72 h; summary of the method: as §2
MOLT-3 [6] = experiment: Potentiation of fas-mediated apoptosis in MOLT3 cells; type: functional, cell-based; conditions: Homo sapiens
Summary of the method: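 MOLT-3 cells given anti-fas antibody (CH11) at 25, 50 or 100 ng/mL, alone or immediately after compound at 25 or 50 µM. Cultured 20 h, stained with acridine orange, and apoptosis scored by fluorescence microscopy.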

HEL = experiment: Antiviral activity against HEL cells; type: functional, Homo sapiens; conditions: Homo sapiens, HEL; read-out: MCC
Summary of the method: (§3)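 Cytotoxicity scored as the concentration giving a microscopically detectable alteration of normal cell morphology in HEL, HeLa or Vero cells.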

Vero [7] = experiment: Antiviral activity against vero cells; type: functional, Chlorocebus sabaeus; conditions: Chlorocebus sabaeus, Vero; read-out: MCC; summary of the method: as §3
HeLa = experiment: Antiviral activity against HeLa cells; type: functional, Homo sapiens; conditions: Homo sapiens, HeLa; read-out: MCC; summary of the method: as §3
Human alphaherpesvirus 1 [8] = experiment: Antiviral activity against Herpes simplex virus 1 KOS strain in HEL cells; type: functional, Human herpesvirus 1 strain KOS; conditions: Human alphaherpesvirus 1, KOS
Summary of the method: (§4)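 Minimum inhibitory concentration (µg/mL) needed to reduce virus-induced cytopathogenicity by 50%; HSV strains in HEL cells, Punta Toro virus in Vero cells.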

Human alphaherpesvirus 2 = experiment: Antiviral activity against Herpes simplex virus 2 G strain in HEL cells; type: functional; conditions: Human alphaherpesvirus 2, G; summary of the method: as §4
Vaccinia virus = experiment: Antiviral activity against Vaccinia virus in HEL cells; type: functional; conditions: Orthopoxvirus vaccinia
Summary of the method: (§5)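 Virus infection of HEL cell cultures. The endpoint is the minimum inhibitory concentration (µg/mL) that reduces virus-induced cytopathogenicity by 50%.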

[9] = test system: Vesicular stomatitis virus; experiment: Antiviral activity against Vesicular stomatitis virus in HEL cells; type: functional; summary of the method: as §5
Human alphaherpesvirus 1 [10] = experiment: Antiviral activity against herpes simplex virus 1 TK- KOS ACVr strain in HEL cells; type: functional; conditions: Human alphaherpesvirus 1, TK- KOS ACVr; read-out: MIC50; summary of the method: as §4
Human respirovirus 3 = experiment: Antiviral activity against Parainfluenza-3 virus in vero cells; type: functional
Summary of the method: (§6)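 Virus infection of Vero cell cultures. The endpoint is the minimum inhibitory concentration (µg/mL) that reduces virus-induced cytopathogenicity by 50%.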

[11] = test system: Mammalian orthoreovirus 1; experiment: Antiviral activity against Reovirus 1 in vero cells; type: functional; summary of the method: as §6
Sindbis virus = experiment: Antiviral activity against Sindbis virus in vero cells; type: functional; summary of the method: as §6
Coxsackievirus B4 [12] = experiment: Antiviral activity against Coxsackie virus B4 in vero cells; type: functional; conditions: Enterovirus B; summary of the method: as §6
Punta Toro virus = experiment: Antiviral activity against Punta Toro virus in vero cells; type: functional; conditions: Punta Toro virus; read-out: MIC50; summary of the method: as §4
[13] = test system: Respiratory syncytial virus; experiment: Antiviral activity against Respiratory syncytial virus in HeLa cells; type: functional; conditions: human respiratory syncytial virus
Summary of the method: (§7)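 Virus infection of HeLa cell cultures. The endpoint is the minimum inhibitory concentration (µg/mL) that reduces virus-induced cytopathogenicity by 50%.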

Coxsackievirus B4 [14] = experiment: Antiviral activity against Coxsackie virus B4 in HeLa cells; type: functional; conditions: Enterovirus B; summary of the method: as §7
[15] = test system: Vesicular stomatitis virus; experiment: Antiviral activity against Vesicular stomatitis virus in HeLa cells; type: functional; summary of the method: as §7

Compound | IC50 (MOLT-3 [1]) | IC50 (THP-1) | IC50 (U-937) | IC50 (Vero [2]) | AC50 (MOLT-3 [3]) | CC50 (MOLT-3 [3]) | further results
OC[C@@H]1C[C@H](c2c3ccccc3cc3ccccc23)N(Cc2ccccc2)O1 (racemic) | > 500 µM | – | – | – | – | – | –
CN1O[C@H](CO)C[C@@H]1c1ccc2ccc3cccc4ccc1c2c34 (racemic) | 112 µM | 107 µM | 111 µM | 159 µM | 118 µM | 278 µM | AC50 (MOLT-3 [4]): 71 µM; CC50 (MOLT-3 [4]): 168 µM; AC50 (MOLT-3 [5]): 67 µM; CC50 (MOLT-3 [5]): 133 µM
OC[C@@H]1C[C@H](c2cc3ccccc3c3ccccc23)N(Cc2ccccc2)O1 (racemic) | 78 µM | 50 µM | 54 µM | 63 µM | 69 µM | 73 µM | Activity (MOLT-3 [6]): Active
CN1O[C@H](CO)C[C@@H]1c1cc2ccccc2c2ccccc12 (racemic) | 125 µM | 169 µM | 153 µM | 246 µM | – | – | MCC (HEL): 400 µg/mL; MCC (Vero [7]): 80 µg/mL; MCC (HeLa): 80 µg/mL; MIC50 (Human alphaherpesvirus 1 [8]): > 80 µg/mL; MIC50 (Human alphaherpesvirus 2): > 80 µg/mL; MIC50 (Vaccinia virus): > 80 µg/mL; MIC50 [9]: > 80 µg/mL; MIC50 (Human alphaherpesvirus 1 [10]): 48 µg/mL (≈ 164 µM); MIC50 (Human respirovirus 3): > 16 µg/mL; MIC50 [11]: > 16 µg/mL; MIC50 (Sindbis virus): > 16 µg/mL; MIC50 (Coxsackievirus B4 [12]): > 16 µg/mL; MIC50 (Punta Toro virus): 9.6 µg/mL (≈ 32.7 µM); MIC50 [13]: > 16 µg/mL; MIC50 (Coxsackievirus B4 [14]): > 16 µg/mL; MIC50 [15]: > 16 µg/mL
CN1O[C@@H](CO)C[C@@H]1c1c2ccccc2cc2ccccc12 (racemic) | > 500 µM | – | – | – | – | – | –
OC[C@@H]1C[C@H](c2ccc3ccc4cccc5ccc2c3c45)N(Cc2ccccc2)O1 (racemic) | 127 µM | 192 µM | 193 µM | 301 µM | > 500 µM | > 500 µM | AC50 (MOLT-3 [4]): 97 µM; CC50 (MOLT-3 [4]): 97 µM; AC50 (MOLT-3 [5]): 67 µM; CC50 (MOLT-3 [5]): 58 µM
OC[C@H]1C[C@H](c2c3ccccc3cc3ccccc23)N(Cc2ccccc2)O1 (racemic) | > 500 µM | – | – | – | – | – | –
